From ChEMBL document CHEMBL4732169, “Design and synthesis of mycobacterial pks13 inhibitors: Conformationally rigid tetracyclic molecules” (Eur J Med Chem, 2021)
≈ marks a conversion by molar mass, not a printed value.

Experiments:
[1] = tested on: Mycobacterium tuberculosis; assay: Antitubercular activity against Mycobacterium tuberculosis H37Rv assessed as bacterial growth inhibition incubated for 4 days by MABA assay; type: functional; conditions: time 4 day
[2] = tested on: Vero; assay: Cytotoxicity against African green monkey Vero cells incubated for 72 hrs in DEME medium; type: cell-based; conditions: Chlorocebus sabaeus
[3] = Selective index, ratio of CC50 for African green monkey Vero cells to IC50 for Mycobacterium tuberculosis H37Rv
In short: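 Vero (African green monkey kidney) cytotoxicity measured by alamar blue assay to give IC50. SI calculated as IC50(Vero)/MIC(H37Rv).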

[4] = tested on: Mycobacterium tuberculosis; assay: Binding affinity to wild type Mycobacterium tuberculosis Pks13-TE expressed in Escherichia coli BL21(DE3)pLysS assessed as change in melting temperature at protein to compound molar ratio of 1:5 incubated for 30 mins by nanoDSF assay
In short: (§1)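 Recombinant N-Mbp-His-tagged Pks13-TE domain of Mtb Pks13 (Rv3800c), expressed in E. coli BL21(DE3)pLysS after 0.5 mM IPTG induction and purified to >95%. Protein was incubated with compound (stock in DMSO) in 100 mM NaCl, 20 mM Tris-HCl pH 8.0 for 30 min, with a DMSO blank. nanoDSF ramp 30–90 °C at 2 °C/min, read as the F350/F330 ratio. Tm shift averaged from three measurements.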

[5] = tested on: Mycobacterium tuberculosis; assay: Binding affinity to wild type Mycobacterium tuberculosis Pks13-TE expressed in Escherichia coli BL21(DE3)pLysS assessed as change in melting temperature at protein to compound molar ratio of 1:10 incubated for 30 mins by nanoDSF assay; in short: as §1
[6] = tested on: Staphylococcus aureus; assay: Antibacterial activity against Staphylococcus aureus Newman assessed as inhibition of bacterial growth measured after 18 hrs by two fold serial dilution method; type: functional
In short: (§2)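 Bacteria grown overnight at 37 °C in TSB without antibiotics. Compound in DMSO was serially diluted two-fold to final […] and mixed with an equal volume of bacteria. MIC was read after 18 h at 37 °C; three experiments per condition.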

[7] = tested on: Bacillus subtilis; assay: Antibacterial activity against Bacillus subtilis168 assessed as inhibition of bacterial growth measured after 18 hrs by two fold serial dilution method; type: functional; conditions: subsp. subtilis str. 168; in short: as §2
[8] = tested on: Escherichia coli; assay: Antibacterial activity against Escherichia coli AB1157 assessed as inhibition of bacterial growth measured after 18 hrs by two fold serial dilution method; type: functional; in short: as §2
[9] = tested on: Escherichia coli; assay: Antibacterial activity against Escherichia coli DH5-alpha assessed as inhibition of bacterial growth measured after 18 hrs by two fold serial dilution method; type: functional; in short: as §2
[10] = tested on: Mycobacterium tuberculosis; assay: Antitubercular activity against drug susceptible Mycobacterium tuberculosis V4207 by MABA assay; type: functional
In short: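 Microplate alamar blue assay (MABA) against each Mtb strain, either H37Rv or a clinical isolate (drug-susceptible, MDR or XDR). MIC taken as the lowest concentration giving at least 90% reduction of the bacterial growth signal. Each value is the average of three individual measurements.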

[11] = tested on: Mycobacterium tuberculosis; assay: Inhibition of Mycobacterium tuberculosis Pks13-TE using 4-MUH as substrate by measuring fluorescence product for every 10 mins for 60 mins
In short: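 Pks13-TE thioesterase activity measured with the fluorogenic substrate 4-methylumbelliferyl heptanoate at 20 µM final, in 0.1 M Tris-HCl pH 7.0. Compound was serially diluted from 20 µM down to about 0.0195 µM, or DMSO was added. Points were run in triplicate and averaged to build concentration-response curves for IC50.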

[12] = tested on: Mycobacterium tuberculosis; assay: Potency index, ratio of MIC for TAM16 to MICfor test compound for antitubercular activity against Mycobacterium tuberculosis H37Rv assessed as bacterial growth inhibition incubated for 4 days by MABA assay; type: functional; conditions: time 4 day

CCOC(=O)c1c(-c2ccccc2)oc2cc(C(=O)N3CCCCC3)c(OC)cc12
MIC=<90 [1]: >64 µg/mL

CCOC(=O)c1c(-c2ccccc2)oc2ccc(OC)c(C(=O)N3CCCCC3)c12
MIC=<90 [1]: >64 µg/mL

O=c1oc2ccccc2c2oc3ccc(O)c(CN4CCCCC4)c3c12
MIC=<90 [1]: 0.125 µg/mL (≈ 0.358 µM)

O=c1[nH]c2ccc(Br)cc2c2oc3ccc(O)c(CN4CCCCC4)c3c12
MIC=<90 [1]: 32 µg/mL (≈ 74.9 µM)

COc1ccc2c(c1)[nH]c(=O)c1c2oc2ccc(O)c(CN3CCCCC3)c21
MIC=<90 [1]: 0.25 µg/mL (≈ 0.661 µM) | IC50 [2]: 64 µg/mL (≈ 169 µM) | Ratio CC50/IC50 [3]: 256 | ΔTm [4]: 8.7 °C | ΔTm [5]: 9 °C

O=c1[nH]c2c(F)cccc2c2oc3ccc(O)c(CN4CCCCC4)c3c12
MIC=<90 [1]: 0.5 µg/mL (≈ 1.36 µM)

CN(C)[C@@H]1C(O)=C(C(N)=O)C(=O)[C@@]2(O)C(O)=C3C(=O)c4c(O)cccc4[C@@](C)(O)[C@H]3C[C@@H]12 [TETRACYCLINE]
MIC [6]: 0.2 µg/mL (≈ 0.45 µM) | MIC [7]: > 25 µg/mL | MIC [8]: 1.56 µg/mL (≈ 3.51 µM) | MIC [9]: 0.78 µg/mL (≈ 1.76 µM)

COc1ccc2[nH]c(=O)c3c(oc4ccc(O)c(CN5CCCCC5)c43)c2c1
MIC=<90 [1]: 4 µg/mL (≈ 10.6 µM)

COc1cc2c(cc1C(=O)N1CCCCC1)oc1c3ccccc3oc(=O)c21
MIC=<90 [1]: >64 µg/mL

O=c1[nH]c2cc(F)ccc2c2oc3ccc(O)c(CN4CCCCC4)c3c12
MIC=<90 [1]: 0.5 µg/mL (≈ 1.36 µM) | IC50 [2]: 16 µg/mL (≈ 43.7 µM) | Ratio CC50/IC50 [3]: 32

CN[C@H](CC(C)C)C(=O)N[C@H]1C(=O)N[C@@H](CC(N)=O)C(=O)N[C@H]2C(=O)N[C@H]3C(=O)N[C@H](C(=O)N[C@H](C(=O)O)c4cc(O)cc(O)c4-c4cc3ccc4O)[C@H](O)c3ccc(c(Cl)c3)Oc3cc2cc(c3O[C@@H]2O[C@H](CO)[C@@H](O)[C@H](O)[C@H]2O[C@H]2C[C@](C)(N)[C@H](O)[C@H](C)O2)Oc2ccc(cc2Cl)[C@H]1O [VANCOMYCIN]
MIC [6]: 0.39 µg/mL (≈ 0.269 µM) | MIC [7]: > 25 µg/mL | MIC [8]: > 25 µg/mL | MIC [9]: > 25 µg/mL

C[C@H]1COc2c(N3CCN(C)CC3)c(F)cc3c(=O)c(C(=O)O)cn1c23.C[C@H]1COc2c(N3CCN(C)CC3)c(F)cc3c(=O)c(C(=O)O)cn1c23.O [LEVOFLOXACIN]
MIC=<90 [10]: 0.125 µg/mL

O=c1[nH]c2ccc(Cl)cc2c2oc3ccc(O)c(CN4CCCCC4)c3c12
MIC=<90 [1]: 1 µg/mL (≈ 2.61 µM)

CCNC(=O)c1c(-c2ccc(F)cc2)oc2ccc(O)c(CN3CCCCC3)c12
MIC=<90 [1]: 4 µg/mL (≈ 10.1 µM)

CCNC(=O)c1c(-c2ccc(OC)cc2)oc2ccc(O)c(CN3CCCCC3)c12
MIC=<90 [1]: 2 µg/mL (≈ 4.9 µM)

O=c1[nH]c2cc(Br)ccc2c2oc3ccc(O)c(CN4CCCCC4)c3c12
MIC=<90 [1]: 0.5 µg/mL (≈ 1.17 µM) | IC50 [2]: 64 µg/mL (≈ 150 µM) | Ratio CC50/IC50 [3]: 128

CO[C@H]1/C=C/O[C@@]2(C)Oc3c(C)c(O)c4c(O)c(c(/C=N/N5CCN(C)CC5)c(O)c4c3C2=O)NC(=O)/C(C)=C\C=C\[C@H](C)[C@H](O)[C@@H](C)[C@@H](O)[C@@H](C)[C@H](OC(C)=O)[C@@H]1C [RIFAMPIN]
MIC=<90 [10]: 0.0625 µg/mL (≈ 0.0759 µM)

CCNC(=O)c1c(-c2ccccc2)oc2ccc(O)c(CN3CCCCC3)c12
MIC=<90 [1]: 4 µg/mL (≈ 10.6 µM)

CCOC(=O)c1c(-c2ccccc2)oc2cc(Br)c(O)c(CN3CCCCC3)c12
MIC=<90 [1]: 32 µg/mL (≈ 69.8 µM)

O=c1[nH]c2ccc(O)cc2c2oc3ccc(O)c(CN4CCCCC4)c3c12
MIC=<90 [1]: 1 µg/mL (≈ 2.74 µM) | IC50 [2]: 16 µg/mL (≈ 43.9 µM) | Ratio CC50/IC50 [3]: 16 | ΔTm [4]: 7.4 °C | ΔTm [5]: 8.5 °C

O=c1[nH]c2cc(O)ccc2c2oc3ccc(O)c(CN4CCCCC4)c3c12
MIC=<90 [1]: 0.0313 µg/mL (≈ 0.0859 µM) | MIC=<90 [10]: 0.0313 µg/mL (≈ 0.0859 µM) | IC50 [2]: 4 µg/mL (≈ 11 µM) | Ratio CC50/IC50 [3]: 64 | MIC [6]: > 25 µg/mL | MIC [7]: > 25 µg/mL | MIC [8]: > 25 µg/mL | MIC [9]: > 25 µg/mL | ΔTm [4]: 7.5 °C | ΔTm [5]: 9.4 °C | INH [11]: 0.58 µM

NNC(=O)c1ccncc1 [ISONIAZID]
MIC=<90 [10]: 0.04 µg/mL (≈ 0.292 µM)

COc1ccc2oc3c4ccccc4oc(=O)c3c2c1C(=O)N1CCCCC1
MIC=<90 [1]: >64 µg/mL

CNC(=O)c1c(-c2ccc(O)cc2)oc2ccc(O)c(CN3CCCCC3)c12
MIC=<90 [1]: 0.0313 µg/mL (≈ 0.0823 µM)

O=c1[nH]c2cc(Cl)ccc2c2oc3ccc(O)c(CN4CCCCC4)c3c12
MIC=<90 [1]: 0.5 µg/mL (≈ 1.31 µM) | IC50 [2]: 32 µg/mL (≈ 83.6 µM) | Ratio CC50/IC50 [3]: 64

O=c1oc2ccccc2c2[nH]c3ccc(O)c(CN4CCCCC4)c3c12
MIC=<90 [1]: 32 µg/mL (≈ 91.8 µM) | ΔTm [4]: 0.8 °C | ΔTm [5]: 3.1 °C

O=c1[nH]c2ccccc2c2oc3ccc(O)c(CN4CCCCC4)c3c12
MIC=<90 [1]: 0.25 µg/mL (≈ 0.718 µM) | ΔTm [4]: 9.6 °C | ΔTm [5]: 10.2 °C

CCOC(=O)c1c(-c2ccccc2)sc2ccc(O)c(CN3CCCCC3)c12
MIC=<90 [1]: 16 µg/mL (≈ 40.5 µM) | ΔTm [4]: 3.2 °C | ΔTm [5]: 3.3 °C

O=c1[nH]c2ccc(F)cc2c2oc3ccc(O)c(CN4CCCCC4)c3c12
MIC=<90 [1]: 1 µg/mL (≈ 2.73 µM) | IC50 [2]: 16 µg/mL (≈ 43.7 µM) | Ratio CC50/IC50 [3]: 16

O=c1oc2ccccc2c2oc3cc(Br)c(O)c(CN4CCCCC4)c3c12
MIC=<90 [1]: >64 µg/mL

CCOC(=O)c1c(-c2ccccc2)[nH]c2ccc(O)c(CN3CCCCC3)c12
MIC=<90 [1]: >32 µg/mL

O=c1oc2ccccc2c2sc3ccc(O)c(CN4CCCCC4)c3c12
MIC=<90 [1]: 1 µg/mL (≈ 2.74 µM) | ΔTm [4]: 7.9 °C | ΔTm [5]: 9.1 °C

O=c1oc2cc(O)ccc2c2oc3ccc(O)c(CN4CCCCC4)c3c12
MIC=<90 [1]: 0.0039 µg/mL (≈ 0.0107 µM) | Ratio [12]: 8

O=c1[nH]c2c(Cl)cccc2c2oc3ccc(O)c(CN4CCCCC4)c3c12
MIC=<90 [1]: 1 µg/mL (≈ 2.61 µM)

NC[C@H]1O[C@H](O[C@H]2[C@H](O)[C@@H](O[C@H]3O[C@H](CO)[C@@H](O)[C@H](N)[C@H]3O)[C@H](N)C[C@@H]2N)[C@H](O)[C@@H](O)[C@@H]1O [KANAMYCIN]
MIC=<90 [10]: 2 µg/mL (≈ 4.13 µM) | MIC [6]: 2.34 µg/mL (≈ 4.83 µM) | MIC [7]: 9.39 µg/mL (≈ 19.4 µM) | MIC [8]: 9.39 µg/mL (≈ 19.4 µM) | MIC [9]: 2.34 µg/mL (≈ 4.83 µM)

CCOC(=O)c1c(-c2ccccc2)oc2ccc(O)c(CN3CCCCC3)c12
MIC=<90 [1]: 2 µg/mL (≈ 5.27 µM) | INH [11]: 4.6 µM

CC1COc2c(N3CCN(C)CC3)c(F)cc3c(=O)c(C(=O)O)cn1c23 (stereo not drawn) [OFLOXACIN]
MIC=<90 [10]: 0.5 µg/mL (≈ 1.38 µM)
